Source: ChEMBL document CHEMBL1157589, “Antifungal 3,5-disubstituted furanones: From 5-acyloxymethyl to 5-alkylidene derivatives” (Bioorg Med Chem, 2010)
Converted amounts (≈) assume the structure as drawn. The source made the active and inactive calls. No cut-off for these calls is given here.

Tests used:
[1] = system: Lichtheimia corymbifera; test: Antifungal activity against Absidia corymbifera 272 after 24 hrs by microdilution method; format: functional; conditions: Lichtheimia corymbifera, 272, 24 h
Procedure, shortened: (§1)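 Filamentous strains held on Sabouraud dextrose agar. NCCLS M27-A broth microdilution in RPMI 1640 with L-glutamine and 0.165 M MOPS, pH 7.0. DMSO diluent ≤2% final; twofold dilutions 500–0.48. Inoculum 5 × 10³ ± 0.2 cfu mL⁻¹ final.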

[2] = system: Pichia kudriavzevii; test: Antifungal activity against Candida krusei E28 after 48 hrs by microdilution method; format: functional; conditions: E28, 48 h
Procedure, shortened: (§2)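 Yeasts held on Sabouraud dextrose agar. MIC by NCCLS M27-A broth microdilution in RPMI 1640 with L-glutamine, buffered with 0.165 M MOPS to pH 7.0. Compounds in DMSO (≤2% final), twofold dilutions 500–0.48. Final inoculum 5 × 10³ ± 0.2 cfu mL⁻¹. Incubated at 35 °C; absorbance at 540 nm read at 24 and 48 h. MIC is 80% growth inhibition versus control; run twice in duplicate.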

[3] = system: Trichosporon beigelii; test: Antifungal activity against Trichosporon beigelii 1188 after 24 hrs by microdilution method; format: functional; conditions: Trichosporon beigelii, 1188, 24 h; procedure, shortened: as §2
[4] = system: HL-60; test: Cytostatic activity against human HL60 cells after 72 hrs by XTT assay; format: functional, cell-based; conditions: Homo sapiens, HL-60, 72 h; read-out: IC50
Procedure, shortened: (§3)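 Leukemia cells (L1210 ATCC CCL 219, CCRF-CEM ATCC CCL 119, HL-60 ATCC CCL 240) grown in 24-well plates in RPMI 1640 with fetal calf serum. Growth assessed 72 h after drug addition. Viability measured by XTT spectrophotometric assay; potency given as IC50.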

[5] = system: Candida tropicalis; test: Antifungal activity against Candida tropicalis 156 after 48 hrs by microdilution method; format: functional; conditions: Candida tropicalis, 156, 48 h; procedure, shortened: as §2
[6] = system: Clavispora lusitaniae; test: Antifungal activity against Candida lusitaniae 2446/I after 48 hrs by microdilution method; format: functional; procedure, shortened: as §2
[7] = system: HeLa S3; test: Cytostatic activity against human HeLaS3 cells after 48 hrs by XTT assay; conditions: Homo sapiens, HeLa S3, 48 h; read-out: IC50
[8] = system: CCRF-CEM; test: Induction of apoptosis in human CCRF-CEM cells assessed as loss of cellular […] membrane integrity at 2.5 umol/L after 72 hrs by annexin-V FITC staining-based flow cytometry; format: functional, cell-based
Procedure, shortened: (§4)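 CCRF-CEM cells grown with compound at 2.5 µmol/L alongside untreated controls. Apoptotic and necrotic populations detected by flow cytometry using an Annexin V-FITC apoptosis kit, following the manufacturer's protocol.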

[9] = system: Nakaseomyces glabratus; test: Antifungal activity against Candida glabrata 20/I after 24 hrs by microdilution method; format: functional; procedure, shortened: as §2
[10] = system: Candida albicans; test: Antifungal activity against Candida albicans ATCC 44859 after 24 hrs by microdilution method; format: functional; conditions: ATCC 44859, 24 h; procedure, shortened: as §2
[11] = system: Aspergillus fumigatus; test: Antifungal activity against Aspergillus fumigatus 231 after 48 hrs by microdilution method; format: functional; conditions: Aspergillus fumigatus, 231, 48 h; procedure, shortened: as §1
[12] = system: Pichia kudriavzevii; test: Antifungal activity against Candida krusei ATCC 6258 after 24 hrs by microdilution method; format: functional; conditions: ATCC 6258, 24 h; procedure, shortened: as §2
[13] = system: CCRF-CEM; test: Cell cycle arrest in human CCRF-CEM cells assessed as increase in accumulation at G1 phase at 2.5 umol/L after 72 hrs by FACS analysis; format: functional, cell-based
Procedure, shortened: (§5)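 CCRF-CEM cells cultured with compound at 2.5 µmol/L. At the 72 h growth endpoint, cells ethanol-fixed and stained with propidium iodide in RNase A-containing buffer. Cell-cycle distribution analysed by flow cytometry against untreated control cells.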

[14] = system: CCRF-CEM; test: Induction of apoptosis in human CCRF-CEM cells assessed as loss of cellular plasma membrane integrity at 2.5 umol/L after 72 hrs by annexin-V FITC staining-based flow cytometry; format: functional, cell-based; procedure, shortened: as §4
[15] = system: L1210; test: Cytostatic activity against mouse L1210 cells after 72 hrs by XTT assay; format: functional, cell-based; conditions: Mus musculus, L1210, 72 h; read-out: IC50; procedure, shortened: as §3
[16] = system: Candida albicans; test: Antifungal activity against Candida albicans ATCC 90028 after 24 hrs by microdilution method; format: functional; conditions: ATCC 90028, 24 h; procedure, shortened: as §2
[17] = system: Candida albicans; test: Antifungal activity against Candida albicans ATCC 90028 after 48 hrs by microdilution method; format: functional; conditions: ATCC 90028, 48 h; procedure, shortened: as §2
[18] = system: Trichophyton mentagrophytes; test: Antifungal activity against Trichophyton mentagrophytes 445 after 72 hrs by microdilution method; format: functional; conditions: Trichophyton mentagrophytes, 445, 72 h
Procedure, shortened: (§6)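 Dermatophyte held on Sabouraud dextrose agar. M27-A microdilution in MOPS-buffered (0.165 M, pH 7.0) RPMI 1640 with L-glutamine. DMSO ≤2% final; twofold dilutions 500–0.48. Inoculum 5 × 10³ ± 0.2 cfu mL⁻¹ final. Incubated at 35 °C; MIC read visually at 72 and 120 h as 80% inhibition of control growth; determined twice in duplicate.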

[19] = system: Trichophyton mentagrophytes; test: Antifungal activity against Trichophyton mentagrophytes 445 after 120 hrs by microdilution method; format: functional; conditions: Trichophyton mentagrophytes, 445, 120 h; procedure, shortened: as §6
[20] = system: Clavispora lusitaniae; test: Antifungal activity against Candida lusitaniae 2446/I after 24 hrs by microdilution method; format: functional; procedure, shortened: as §2
[21] = system: CCRF-CEM; test: Induction of apoptosis in human CCRF-CEM cells assessed as necrotic cells at 2.5 umol/L after 72 hrs by annexin-V FITC staining-based flow cytometry; format: functional; procedure, shortened: as §4
[22] = system: Nakaseomyces glabratus; test: Antifungal activity against Candida glabrata 20/I after 48 hrs by microdilution method; format: functional; procedure, shortened: as §2
[23] = system: Candida tropicalis; test: Antifungal activity against Candida tropicalis 156 after 24 hrs by microdilution method; format: functional; conditions: Candida tropicalis, 156, 24 h; procedure, shortened: as §2
[24] = system: Candida parapsilosis; test: Antifungal activity against Candida parapsilosis ATCC 22019 after 48 hrs by microdilution method; format: functional; conditions: Lodderomyces parapsilosis, ATCC 22019, 48 h; procedure, shortened: as §2
[25] = system: Aspergillus fumigatus; test: Antifungal activity against Aspergillus fumigatus 231 after 24 hrs by microdilution method; format: functional; conditions: Aspergillus fumigatus, 231, 24 h; procedure, shortened: as §1
[26] = system: Trichosporon beigelii; test: Antifungal activity against Trichosporon beigelii 1188 after 48 hrs by microdilution method; format: functional; conditions: Trichosporon beigelii, 1188, 48 h; procedure, shortened: as §2
[27] = system: Pichia kudriavzevii; test: Antifungal activity against Candida krusei E28 after 24 hrs by microdilution method; format: functional; conditions: E28, 24 h; procedure, shortened: as §2
[28] = system: Pichia kudriavzevii; test: Antifungal activity against Candida krusei ATCC 6258 after 48 hrs by microdilution method; format: functional; conditions: ATCC 6258, 48 h; procedure, shortened: as §2
[29] = system: Candida albicans; test: Antifungal activity against Candida albicans ATCC 44859 after 48 hrs by microdilution method; format: functional; conditions: ATCC 44859, 48 h; procedure, shortened: as §2
[30] = system: CCRF-CEM; test: Cell cycle arrest in human CCRF-CEM cells assessed as increase in accumulation at S phase at 2.5 umol/L after 72 hrs by FACS analysis; format: functional, cell-based; procedure, shortened: as §5
[31] = system: CCRF-CEM; test: Cell cycle arrest in human CCRF-CEM cells assessed as decrease in accumulation at G2/M phase at 2.5 umol/L after 72 hrs by FACS analysis; format: functional, cell-based; procedure, shortened: as §5
[32] = system: Candida parapsilosis; test: Antifungal activity against Candida parapsilosis ATCC 22019 after 24 hrs by microdilution method; format: functional; conditions: Lodderomyces parapsilosis, ATCC 22019, 24 h; procedure, shortened: as §2
[33] = system: Lichtheimia corymbifera; test: Antifungal activity against Absidia corymbifera 272 after 48 hrs by microdilution method; format: functional; conditions: Lichtheimia corymbifera, 272, 48 h; procedure, shortened: as §1
[34] = system: CCRF-CEM; test: Cytostatic activity against human CCRF-CEM cells after 72 hrs by XTT assay; format: functional, cell-based; conditions: Homo sapiens, CCRF-CEM, 72 h; read-out: IC50; procedure, shortened: as §3

MIC80 [1]: 31.2 µM (≈ 7.85 µg/mL)
MIC80 [2]: 7.81 µM (≈ 1.96 µg/mL)
MIC80 [3]: 3.9 µM (≈ 0.979 µg/mL)
IC50 [4]: 18 µM
MIC80 [5]: 15.6 µM (≈ 3.92 µg/mL)
MIC80 [6]: 15.6 µM (≈ 3.92 µg/mL)
IC50 [7]: 2.09 µM
MIC80 [9]: 1.95 µM (≈ 0.49 µg/mL)
MIC80 [10]: 0.49 µM (≈ 0.123 µg/mL)
MIC80 [11]: 7.81 µM (≈ 1.96 µg/mL)
MIC80 [12]: 7.81 µM (≈ 1.96 µg/mL)
IC50 [15]: 21 µM
MIC80 [16]: 3.9 µM (≈ 0.979 µg/mL)
MIC80 [17]: 7.81 µM (≈ 1.96 µg/mL)
MIC80 [18]: 1.95 µM (≈ 0.49 µg/mL)
MIC80 [19]: 3.9 µM (≈ 0.979 µg/mL)
MIC80 [20]: 7.81 µM (≈ 1.96 µg/mL)
MIC80 [22]: 1.95 µM (≈ 0.49 µg/mL)
MIC80 [23]: 7.81 µM (≈ 1.96 µg/mL)
MIC80 [24]: 15.6 µM (≈ 3.92 µg/mL)
MIC80 [25]: 1.95 µM (≈ 0.49 µg/mL)
MIC80 [26]: 15.6 µM (≈ 3.92 µg/mL)
MIC80 [27]: 7.81 µM (≈ 1.96 µg/mL)
MIC80 [28]: 7.81 µM (≈ 1.96 µg/mL)
MIC80 [29]: 1.95 µM (≈ 0.49 µg/mL)
MIC80 [32]: 7.81 µM (≈ 1.96 µg/mL)
MIC80 [33]: 125 µM (≈ 31.4 µg/mL)
IC50 [34]: 2.52 µM
SMILES: C=C1C=C(c2ccc(Br)cc2)C(=O)O1
Activity [8]: Active
Activity [13]: Active
Activity [14]: Active
Activity [21]: > 80%
Activity [30]: Active
Activity [31]: Active
